Results published in ChEMBL document CHEMBL1268908, “Design, synthesis, radiolabeling, and in vivo evaluation of carbon-11 labeled N-[2-[4-(3-cyanopyridin-2-yl)piperazin-1-yl]ethyl]-3-methoxybenzamide, a potential positron emission tomography tracer for the dopamine D(4) receptors” (J Med Chem, 2010).

Experiments:
Format in all cases: ADME, organism-based, Macaca mulatta
[1] = Biodistribution in rhesus monkey retina at 150.3 MBq, iv after 52.5 mins; details: in vivo, 0.875 h
[2] = Biodistribution in rhesus monkey entorhinal cortex at 150.3 MBq, iv after 15 mins; details: in vivo, 0.25 h
Outline: (§1)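 Single male rhesus monkey anesthetized with ketamine 10 mg/kg im, head fixed. Attenuation correction by 20 min 68Ge-68Ga transmission scan. [11C]-tracer in saline (pH 7.4) given iv, specific radioactivity 2.9 TBq/μmol at injection. Dynamic 3D PET emission scan over 90 min in frames of 0.5 to 5 min. MRI T1 images used to define VOIs. Uptake expressed as […].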

[3] = Biodistribution in rhesus monkey retina at 150.3 MBq, iv after 13 mins; details: in vivo
[4] = Biodistribution in rhesus monkey occipital lobe at 150.3 MBq, iv after 37 mins; details: in vivo
Outline: (§2)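 Male rhesus monkey under ketamine 10 mg/kg im, head fixed; 20 min 68Ge-68Ga transmission scan, then 90 min dynamic 3D PET (6×0.5, 7×1, 20×2, 8×5 min frames) after iv [11C]-labelled tracer in saline, specific radioactivity about 2.9 TBq/μmol at injection. Regions defined on T1-weighted MRI; uptake expressed as % injected dose per mL.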

[5] = Biodistribution in rhesus monkey entorhinal cortex at 150.3 MBq, iv after 87.5 mins; details: in vivo; outline: as §1
Hippocampus [6] = test: Biodistribution in rhesus monkey hippocampus at 150.3 MBq, iv after 87.5 mins; details: in vivo; outline: as §2
[7] = Biodistribution in rhesus monkey occipital lobe at 150.3 MBq, iv after 29 mins; details: in vivo; outline: as §2
Striatum [8] = test: Biodistribution in rhesus monkey striatum at 150.3 MBq, iv after 72.5 mins; details: in vivo
[9] = Biodistribution in rhesus monkey entorhinal cortex at 150.3 MBq, iv after 47 mins; details: in vivo; outline: as §1
[10] = Biodistribution in rhesus monkey entorhinal cortex at 150.3 MBq, iv after 67.5 mins; details: in vivo, 1.125 h; outline: as §1
[11] = Biodistribution in rhesus monkey cingulate cortex at 150.3 MBq, iv after 11 mins; details: in vivo
Outline: (§3)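 Male rhesus monkey under ketamine (10 mg/kg im) with head fixation. After a 20 min 68Ge-68Ga transmission scan, the [11C]-labelled tracer in saline (pH 7.4) was injected iv, at 2.9 TBq/μmol specific radioactivity at injection. A dynamic 3D PET scan followed over 90 min (6×0.5, 7×1, 20×2, 8×5 min frames). Regions were defined on T1-weighted 1.5 T MRI, and uptake is given as %ID/mL.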

Striatum [12] = test: Biodistribution in rhesus monkey striatum at 150.3 MBq, iv after 27 mins; details: in vivo, 0.45 h
[13] = Biodistribution in rhesus monkey cingulate cortex at 150.3 MBq, iv after 3.5 mins; details: in vivo; outline: as §3
Hippocampus [14] = test: Biodistribution in rhesus monkey hippocampus at 150.3 MBq, iv after 39 mins; details: in vivo, 0.65 h; outline: as §2
[15] = Biodistribution in rhesus monkey entorhinal cortex at 150.3 MBq, iv after 2.75 mins; details: in vivo, 165 s; outline: as §1
Hippocampus [16] = test: Biodistribution in rhesus monkey hippocampus at 150.3 MBq, iv after 4.5 mins; details: in vivo, 0.075 h; outline: as §2
[17] = Biodistribution in rhesus monkey cerebellum at 150.3 MBq, iv after 15 mins; details: in vivo, 0.25 h; outline: as §3
[18] = Biodistribution in rhesus monkey entorhinal cortex at 150.3 MBq, iv after 2.25 mins; details: in vivo, 135 s; outline: as §1
[19] = Biodistribution in rhesus monkey occipital lobe at 150.3 MBq, iv after 87.5 mins; details: in vivo
Striatum [20] = test: Biodistribution in rhesus monkey striatum at 150.3 MBq, iv after 49 mins; details: in vivo
Striatum [21] = test: Biodistribution in rhesus monkey striatum at 150.3 MBq, iv after 47 mins; details: in vivo
[22] = Biodistribution in rhesus monkey retina at 150.3 MBq, iv after 15 mins; details: in vivo, 0.25 h
[23] = Biodistribution in rhesus monkey cerebellum at 150.3 MBq, iv after 77.5 mins; details: in vivo; outline: as §3
Hippocampus [24] = test: Biodistribution in rhesus monkey hippocampus at 150.3 MBq, iv after 67.5 mins; details: in vivo, 1.125 h; outline: as §2
[25] = Biodistribution in rhesus monkey cingulate cortex at 150.3 MBq, iv after 2.25 mins; details: in vivo, 135 s; outline: as §3
[26] = Biodistribution in rhesus monkey cingulate cortex at 150.3 MBq, iv after 21 mins; details: in vivo, 0.35 h; outline: as §3
[27] = Biodistribution in rhesus monkey cerebellum at 150.3 MBq, iv after 4.5 mins; details: in vivo, 0.075 h; outline: as §3
Striatum [28] = test: Biodistribution in rhesus monkey striatum at 150.3 MBq, iv after 15 mins; details: in vivo, 0.25 h
Striatum [29] = test: Biodistribution in rhesus monkey striatum at 150.3 MBq, iv after 33 mins; details: in vivo, 0.55 h
[30] = Biodistribution in rhesus monkey cingulate cortex at 150.3 MBq, iv after 31 mins; details: in vivo; outline: as §3
[31] = Biodistribution in rhesus monkey cingulate cortex at 170.3 MBq, iv after 17 mins; details: in vivo, in the assay text read “150.3 MBq” for “170.3 MBq”; outline: as §1
[32] = Biodistribution in rhesus monkey retina at 150.3 MBq, iv after 2.75 mins; details: in vivo, 165 s
Striatum [33] = test: Biodistribution in rhesus monkey striatum at 150.3 MBq, iv after 3.5 mins; details: in vivo
[34] = Biodistribution in rhesus monkey cerebellum at 150.3 MBq, iv after 41 mins; details: in vivo; outline: as §3
Striatum [35] = test: Biodistribution in rhesus monkey striatum at 150.3 MBq, iv after 21 mins; details: in vivo, 0.35 h
[36] = Biodistribution in rhesus monkey entorhinal cortex at 150.3 MBq, iv after 41 mins; details: in vivo; outline: as §1
[37] = Biodistribution in rhesus monkey occipital lobe at 150.3 MBq, iv after 77.5 mins; details: in vivo
Striatum [38] = test: Biodistribution in rhesus monkey striatum at 150.3 MBq, iv after 43 mins; details: in vivo
Striatum [39] = test: Biodistribution in rhesus monkey striatum at 150.3 MBq, iv after 2.75 mins; details: in vivo, 165 s
Striatum [40] = test: Biodistribution in rhesus monkey striatum at 150.3 MBq, iv after 8.5 mins; details: in vivo
Hippocampus [41] = test: Biodistribution in rhesus monkey hippocampus at 150.3 MBq, iv after 43 mins; details: in vivo; outline: as §2
[42] = Biodistribution in rhesus monkey entorhinal cortex at 170.3 MBq, iv after 17 mins; details: in vivo, in the assay text read “150.3 MBq” for “170.3 MBq”; outline: as §1
Striatum [43] = test: Biodistribution in rhesus monkey striatum at 150.3 MBq, iv after 6.5 mins; details: in vivo
Hippocampus [44] = test: Biodistribution in rhesus monkey hippocampus […], iv after 17 mins; details: in vivo, in the assay text read “150.3 MBq” for “170.3 MBq”; outline: as §2
[45] = Biodistribution in rhesus monkey entorhinal cortex at 150.3 MBq, iv after 62.5 mins; details: in vivo; outline: as §1
[46] = Biodistribution in rhesus monkey cingulate cortex at 150.3 MBq, iv after 0.25 mins; details: in vivo, 15 s; outline: as §3
[47] = Biodistribution in rhesus monkey entorhinal cortex at 150.3 MBq, iv after 21 mins; details: in vivo, 0.35 h; outline: as §1
[48] = Biodistribution in rhesus monkey retina at 150.3 MBq, iv after 2.25 mins; details: in vivo, 135 s

- Drug uptake [1]: 55.05 kBq/ml
- Drug uptake [2]: 22.26 kBq/ml
- Drug uptake [3]: 50.22 kBq/ml
- Drug uptake [4]: 11.24 kBq/ml
- Drug uptake [5]: 10.53 kBq/ml
- Drug uptake (Hippocampus [6]): 8.159 kBq/ml
- Drug uptake [7]: 13.8 kBq/ml
- Drug uptake (Striatum [8]): 9.016 kBq/ml
- Drug uptake [9]: 11.44 kBq/ml
- Drug uptake [10]: 7.481 kBq/ml
- Drug uptake [11]: 25.93 kBq/ml
- Drug uptake (Striatum [12]): 16.63 kBq/ml
- Drug uptake [13]: 42.88 kBq/ml
- Drug uptake (Hippocampus [14]): 12.1253 kBq/ml
- Drug uptake [15]: 41.01 kBq/ml
- Drug uptake (Hippocampus [16]): 41.63 kBq/ml
- Drug uptake [17]: 19.28 kBq/ml
- Drug uptake [18]: 40.15 kBq/ml
- Drug uptake [19]: 7.721 kBq/ml
- Drug uptake (Striatum [20]): 10.09 kBq/ml
- Drug uptake (Striatum [21]): 10.6 kBq/ml
- Drug uptake [22]: 50.94 kBq/ml
- Drug uptake [23]: 8.009 kBq/ml
- Drug uptake (Hippocampus [24]): 8.799 kBq/ml
- Drug uptake [25]: 50.61 kBq/ml
- Drug uptake [26]: 17.1 kBq/ml
- Drug uptake [27]: 34.76 kBq/ml
- Drug uptake (Striatum [28]): 21.63 kBq/ml
- Drug uptake (Striatum [29]): 14.6624 kBq/ml
- Drug uptake [30]: 14.33 kBq/ml
- Drug uptake [31]: 18.9122 kBq/ml
- Drug uptake [32]: 37.33 kBq/ml
- Drug uptake (Striatum [33]): 46.0188 kBq/ml
- Drug uptake [34]: 10.86 kBq/ml
- Drug uptake (Striatum [35]): 18.62 kBq/ml
- Drug uptake [36]: 11.877 kBq/ml
- Drug uptake [37]: 8.127 kBq/ml
- Drug uptake (Striatum [38]): 11.39 kBq/ml
- Drug uptake (Striatum [39]): 50.12 kBq/ml
- Drug uptake (Striatum [40]): 31.7 kBq/ml
- Drug uptake (Hippocampus [41]): 10.83 kBq/ml
- Drug uptake [42]: 20.28 kBq/ml
- Drug uptake (Striatum [43]): 36.37 kBq/ml
- Drug uptake (Hippocampus [44]): 19.15 kBq/ml
- Drug uptake [45]: 10.43 kBq/ml
- Drug uptake [46]: 46.02 kBq/ml
- Drug uptake [47]: 19.46 kBq/ml
- Drug uptake [48]: 36.9 kBq/ml
SMILES: [11CH3]Oc1cccc(C(=O)NCCN2CCN(c3ncccc3C#N)CC2)c1
